Key:
Format in all cases: functional
[1] = target: T1, Estrogen receptor (Mus musculus) (UniProt O08537+P19785); test: Estrogenic effect in uterotrophic assay in mice at 1 nM/animal dose
Method in brief: (§1)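 Immature female NMRI mice (20 days old, 10–12 g, six per group) given test compound sc once daily for three consecutive days in poly(ethylene glycol) 400/H2O (1.8% NaCl) 1:1. Uteri excised 24 h after last injection, fixed in Bouin's solution, dried, weighed. Effect = uterus dry weight (mg)/body weight (g) × 100, expressed relative to vehicle and estrone standard (0.4 μg) as % estrogenic effect.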

[2] = target: T1, Estrogen receptor (Mus musculus); test: Estrogenic effect in uterotrophic assay in mice at 10 nM/animal dose; method in brief: as §1
[3] = target: T1, Estrogen receptor (Mus musculus); test: Estrogenic effect in uterotrophic assay in mice at 0.1 nM/animal dose; method in brief: as §1
[4] = target: T1, Estrogen receptor (Mus musculus); test: Estrogenic effect in uterotrophic assay in mice at 100 nM/animal dose; method in brief: as §1
[5] = target: T1, Estrogen receptor (Mus musculus); test: Estrogenic effect in uterotrophic assay in mice at 1000 nM/animal dose; method in brief: as §1

T1 sequence (O08537 whole entry, looked up): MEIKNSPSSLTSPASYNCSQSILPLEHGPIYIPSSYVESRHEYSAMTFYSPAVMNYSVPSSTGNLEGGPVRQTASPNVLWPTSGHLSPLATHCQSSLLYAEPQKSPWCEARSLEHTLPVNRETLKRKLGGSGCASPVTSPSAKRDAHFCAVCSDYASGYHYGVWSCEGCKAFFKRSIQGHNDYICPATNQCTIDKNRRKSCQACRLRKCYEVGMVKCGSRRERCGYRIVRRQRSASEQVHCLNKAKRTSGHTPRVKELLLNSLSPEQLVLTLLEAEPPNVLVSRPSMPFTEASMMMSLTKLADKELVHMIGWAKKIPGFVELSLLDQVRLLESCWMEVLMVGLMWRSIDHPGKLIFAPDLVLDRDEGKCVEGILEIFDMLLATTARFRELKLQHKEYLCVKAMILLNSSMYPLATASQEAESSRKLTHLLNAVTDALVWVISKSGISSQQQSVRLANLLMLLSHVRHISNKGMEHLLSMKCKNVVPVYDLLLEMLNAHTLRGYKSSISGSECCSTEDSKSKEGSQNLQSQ
T1 sequence (P19785 whole entry, looked up): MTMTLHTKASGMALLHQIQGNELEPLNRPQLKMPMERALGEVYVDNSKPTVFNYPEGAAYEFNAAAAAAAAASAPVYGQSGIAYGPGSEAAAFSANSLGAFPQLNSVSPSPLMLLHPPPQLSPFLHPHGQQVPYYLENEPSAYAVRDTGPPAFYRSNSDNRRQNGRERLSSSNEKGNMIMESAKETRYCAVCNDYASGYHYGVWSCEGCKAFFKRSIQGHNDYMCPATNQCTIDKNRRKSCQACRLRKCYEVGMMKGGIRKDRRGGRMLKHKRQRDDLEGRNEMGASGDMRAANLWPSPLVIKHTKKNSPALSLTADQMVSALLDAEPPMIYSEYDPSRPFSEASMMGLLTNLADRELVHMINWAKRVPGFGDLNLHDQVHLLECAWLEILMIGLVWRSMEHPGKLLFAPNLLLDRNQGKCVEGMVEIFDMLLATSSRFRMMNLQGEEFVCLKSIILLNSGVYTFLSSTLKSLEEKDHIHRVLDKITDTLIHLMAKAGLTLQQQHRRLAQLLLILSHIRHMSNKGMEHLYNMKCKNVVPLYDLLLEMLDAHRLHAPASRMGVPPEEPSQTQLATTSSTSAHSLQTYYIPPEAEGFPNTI

Estrogenic effect [1] [%] | Estrogenic effect [2] [%] | Estrogenic effect [3] [%] | Estrogenic effect [4] [%] | Estrogenic effect [5] [%] | SMILES
93 | 140 | 22 | 156 |  | CCNC(CCC(N)c1c(Cl)cc(O)cc1Cl)c1c(Cl)cc(O)cc1Cl (stereo unspecified)
0 | 78 | 0 | 142 |  | CCNC(CCC(NCC)c1c(Cl)cc(O)cc1Cl)c1c(Cl)cc(O)cc1Cl (racemic)
0 | 3 | 0 | 12 | 72 | CNC(CCC(NC)c1c(Cl)cc(O)cc1Cl)c1c(Cl)cc(O)cc1Cl (racemic)
0 | 13 | 0 | 10 | 21 | NC(CCC(N)c1c(Cl)cc(O)cc1Cl)c1c(Cl)cc(O)cc1Cl (racemic)
125 | 140 | 61 | 128 |  | CCNC(CCC(NCC)c1c(Cl)cc(O)cc1Cl)c1c(Cl)cc(O)cc1Cl (stereo in doubt)
47 | 139 | 0 | 127 | 47 | CNC(CCC(NC)c1c(Cl)cc(O)cc1Cl)c1c(Cl)cc(O)cc1Cl (stereo in doubt)
38 | 135 | 0 | 100 |  | NC(CCC(N)c1c(Cl)cc(O)cc1Cl)c1c(Cl)cc(O)cc1Cl (stereo in doubt)

From ChEMBL document CHEMBL1128391, “Investigation of the configurational and conformational influences on the hormonal activity of 1,2-bis(2,6-dichloro-4-hydroxyphenyl)ethylenediamines and of their platinum(II) complexes. 1. Synthesis, estradiol receptor affinity, and estrogenic activity of diastereomeric [N-alkyl- and …” (J Med Chem, 1995)
